Screening data (PubChem BioAssay)
An excerpt weighted towards active compounds, which were near 2.8% of everything screened.
PAFAH1B3 FP inh: inhibitors of human PAFAH1B3; 340,000 tested, 0.28% active; recombinant PAFAH1B3, FP-rhodamine probe, fluorescence polarization; inhibition, % at 3.39 µM;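 active = inhibition above the screen-wide average of all tested compounds plus 3 SD, cut at about 25% in these data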
Target sequence (Q15102 whole entry, looked up): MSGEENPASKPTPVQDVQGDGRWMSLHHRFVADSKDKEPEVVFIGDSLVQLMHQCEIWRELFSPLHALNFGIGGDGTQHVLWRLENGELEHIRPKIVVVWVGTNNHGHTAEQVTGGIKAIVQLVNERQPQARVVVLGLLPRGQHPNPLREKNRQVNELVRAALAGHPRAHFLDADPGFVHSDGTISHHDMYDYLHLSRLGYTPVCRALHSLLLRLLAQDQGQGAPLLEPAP
pPAFAH FP inh: inhibitors of human plasma PAF acetylhydrolase (pPAFAH); Q13093; recombinant pPAFAH, FP-rhodamine probe fluorescence polarization; inhibition, % at 3.39 µM; 330,000 tested, 1.5% active; AID 463082;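 active = inhibition above the mean inhibition across the screen plus 3 SD, cut at about 25% in these data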;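 also: inhibitors block binding of the rhodamine activity-based probe so polarization drops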
Target sequence (Q13093 whole entry, looked up): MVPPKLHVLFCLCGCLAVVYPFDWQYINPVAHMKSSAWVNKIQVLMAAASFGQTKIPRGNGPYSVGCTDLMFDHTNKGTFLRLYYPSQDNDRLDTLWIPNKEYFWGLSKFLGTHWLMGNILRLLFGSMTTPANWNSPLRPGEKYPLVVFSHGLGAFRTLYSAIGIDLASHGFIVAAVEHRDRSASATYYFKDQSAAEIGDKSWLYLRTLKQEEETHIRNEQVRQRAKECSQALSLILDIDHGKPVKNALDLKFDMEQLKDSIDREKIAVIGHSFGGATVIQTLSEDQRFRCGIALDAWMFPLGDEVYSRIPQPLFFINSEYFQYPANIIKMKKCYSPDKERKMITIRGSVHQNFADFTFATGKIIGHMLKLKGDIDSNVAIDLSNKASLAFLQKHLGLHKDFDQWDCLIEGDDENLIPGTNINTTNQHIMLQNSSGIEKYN
HTRA1 inhibitor: HTRA1 (human) protease inhibition; recombinant HTRA1, FP-rhodamine activity-based probe, fluorescence polarization; Q92743; inhibition, % at 5.96 µM; AID 504803; 340,000 tested, 0.5% active; in the data active = inhibition above about 36%
PAFAH2 inh: PAFAH2 (human) inhibition; Q99487; recombinant PAFAH2, FP-rhodamine activity probe, fluorescence polarization; inhibition, % at 3.39 µM; 340,000 tested, 0.99% active;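 active = inhibition above the mean over all tested compounds plus 3 SD, cut at about 30% in these data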;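 also: inhibitors block probe labeling of enzyme so polarization drops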
mABHD4 FP: inhibits mouse alpha/beta hydrolase domain 4. purified mABHD4, FP-Rh probe fluorescence polarization. AID 720543. 370,000 tested, 0.54% active. inhibition, % at 8.92 µM. Q8VD66;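 active = inhibition exceeding the mean over every tested compound plus 3 SD, cut at about 30% in these data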
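System: mouse ABHD4 enzyme, wild type / Medium: HEPES pH 7.0, NaCl, Pluronic buffer / Reagent: FP-Rh activity-based fluorescent probe / Control set: S159A mutant high control, sample median low control / Detection: fluorescence polarization with parallel and perpendicular emission, 525/598 nm / Schedule: 45 min + 60 min at 25 °C / Compound dosing: 8.92 µM, single dose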
PAFAH1B2 FP inh: PAFAH1B2 (human) inhibition | recombinant PAFAH1B2, FP-rhodamine activity probe, fluorescence polarization | inhibition, % at 3.39 µM | 340,000 tested, 1.2% active | AID 492953;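 active = inhibition above the mean of all tested compounds plus 3 SD, cut at about 24% in these data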
HTRA1 inh conf: confirmation of human HTRA1 inhibitors; inhibition, % at 5.96 µM; recombinant HTRA1, FP-rhodamine activity-based probe, fluorescence polarization; 1,600 tested, 66% active; shares compounds with HTRA1 inhibitor; AID 540248;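 active = mean inhibition over three repeats above a set limit taken from the earlier primary screen, cut at about 37% in these data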;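 also: inhibitors block probe binding so polarization drops and inhibition rises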
mABHD4 conf: ABHD4 (mouse) inhibition, FP confirmation | AID 720658 | 1,800 tested, 55% active | shares compounds with mABHD4 FP | purified mABHD4, FP-Rh probe fluorescence polarization | inhibition, % at 8.92 µM;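 active = mean inhibition across replicates above the hit cutoff set in the primary screen, cut at about 30% in these data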
A number is an active result; - = inactive; . = no result shown.

SMILES	PAFAH1B3 FP inh	pPAFAH FP inh	HTRA1 inhibitor	PAFAH2 inh	mABHD4 FP	PAFAH1B2 FP inh	HTRA1 inh conf	mABHD4 conf
COc1ccccc1NC(=S)NCc1ccc2c(c1)cc(C)n2C	-	-	38	-	-	-	-	.
CC(C)N1CCCCC(NC(=O)c2cccc(C(F)(F)F)c2)C1=O (stereo unspecified)	.	.	.	.	-	.	.	.
CCCCOCCCNC(=O)C[C@@H]1C(=O)N(Cc2ccc(OC)cc2)C2=CCN(C(=O)OC(C)(C)C)C[C@]21C(=O)OCC	.	.	.	.	-	.	.	.
COC(=O)c1cc2c(c3c4cc(C)ccc4n(S(=O)(=O)c4ccc(C)cc4)c13)C(=O)N(Cc1ccccc1)C2	.	.	.	.	-	.	.	.
COc1ccc(S[C@]2(C(=O)N3CCN(C(C)=O)CC3)CC(=O)N(C(=O)/C=C/c3ccccc3)[C@@H]2c2ccc(OC)cc2)cc1	.	.	.	.	-	.	.	.
COc1cccc(CNc2ccc(N3CCCCC3)cc2)c1OC	-	-	59	-	-	-	-	.
COc1ccc(OC)c(S(=O)(=O)Nc2ccc(C(=O)Nc3cc(C)on3)cc2)c1	.	.	.	.	-	.	.	.
CCOC(=O)c1ccc(CC(=O)c2ccc(O)c(O)c2O)o1	-	.	53	-	31	-	82	-
O=c1c(O)c(-c2ccc(O)c(O)c2)oc2cc(O)ccc12	38	.	39	66	-	-	-	.
O=S(=O)(c1ccc(-c2csc(Nc3ccc(F)cc3)n2)cc1)N1CCCC1	-	-	-	-	-	-	.	.
Oc1cc(Nc2ccncc2)cc2cccnc12	-	-	43	-	-	-	37	.
CCOC(=O)N1CCC(=NNC(=O)c2cc3ccccc3cc2O)CC1	-	27	43	-	-	-	-	.
COC(=O)[C@]12C[C@H](CC(=O)NCCc3ccccc3OC)C(=O)N(Cc3cccc4ccccc34)C1=C[C@H](COCc1ccccc1)O[C@@H]2C	.	.	.	.	-	.	.	.
O=C(Cc1ccc(Cl)cc1)N/N=C/c1ccc(O)c(O)c1	.	.	63	.	33	.	68	-
COc1ccc(N=Nc2ccc(O)c3ncccc23)cc1	-	31	44	-	-	-	63	.
CCOC(=O)[C@]12CCCCC/C=C\1N(CCc1ccc(Cl)cc1)C(=O)[C@H]2CC(=O)NCc1ccccc1	.	.	.	.	-	.	.	.
COc1ccc(C)cc1Nc1ccc(C(=O)O)cc1[N+](=O)[O-]	-	-	-	-	-	-	.	.
CC(=O)/C(N=Nc1ccc(SC(F)F)cc1)=C(\C)O	-	-	-	-	-	-	.	.
CC(C)(C)n1cnc2cc(NCc3ccccc3O)ccc21	-	-	46	-	-	-	-	.
COc1ccc(C(NC(C)=O)c2cc(Cl)c3cccnc3c2O)cc1 (stereo unspecified)	-	-	70	-	-	-	80	.
O=C(CSc1nc2ccccc2o1)NCC1CCCO1 (stereo unspecified)	-	-	55.1	32.1	-	24.2	-	.
COC(=O)[C@]12C[C@H](CC(=O)N3CCCC3)C(=O)N(Cc3cccc4ccccc34)C1=C[C@H](C(C)C)O[C@@H]2C1CC1	.	.	.	.	-	.	.	.
CC(C)c1ccc(CNc2ccc(N3CCOCC3)cc2)cc1	-	-	57	-	30	-	-	-
CCOc1ccc(Nc2ccc(N)c(S(=O)(=O)O)c2)cc1	-	.	93	-	107	-	53	55
C[C@H](O)[C@@H]1CN2CCc3c([nH]c4cccc(-c5ccccc5)c34)[C@@H]2C[C@@H]1N(C)C(=O)C1CCCCC1	.	.	.	.	-	.	.	.
SMILES	PAFAH1B3 FP inh	pPAFAH FP inh	HTRA1 inhibitor	PAFAH2 inh	mABHD4 FP	PAFAH1B2 FP inh	HTRA1 inh conf	mABHD4 conf
O=C1NC(=Nc2ccccc2Cl)S/C1=C\c1cccc([N+](=O)[O-])c1O	-	34	55	50	53	-	58	60
Cc1ccc(OCCOC(=O)c2sc(=S)n(C)c2C)cc1	-	-	-	-	-	-	.	.
CCCCn1c(/C=N/Nc2nc3ccccc3[nH]2)nc2ccccc21	-	-	41	-	-	-	59	.
CCOC(=O)c1c(C)oc2c(CC(=O)c3ccccc3)c(Cl)c(O)c(O)c12	-	-	45.6	-	-	-	-	.
Cc1ccccc1NC(=O)OCCN1CCCC12CCC(c1ccccc1)CC2 (stereo unspecified)	.	.	.	.	-	.	.	.
Cc1cc2ccccc2n1CCNC(=O)c1ccc(Br)o1	-	-	57	-	-	-	-	.
CCN(CC)C(=O)/C=C/c1ccccc1	-	-	-	-	-	-	.	.
Cc1cccc(N=NC(=S)NNc2cccc(C)c2)c1	-	.	36	-	32	-	45	58
CCOC(=O)c1ccc2c(c1)C1C=CCC1C(C(=O)OCC)N2 (stereo unspecified)	-	28	44	-	35	-	54	45
CCCC(=O)NC(c1ccco1)c1cc([N+](=O)[O-])c2cccnc2c1O (stereo unspecified)	-	30	50	-	-	-	66	.
Cc1c2ccccc2nc2c(F)c(NC(C)C)c(F)c(F)c12	-	-	57	-	47	-	-	-
CCC(=O)Nc1ccccc1C(=O)N1CCOCC1	-	-	-	-	-	-	.	.
COc1ccc2c3c(cccc13)C(=O)CC2	110	.	141	126	87	100	-	-
O=[N+]([O-])c1cc(Br)c(O)c(C=Nc2ccc(N3CCOCC3)cc2)c1	-	34	40	-	45	-	-	-
Cc1ccc2c(c1)c1c3n2CC(=C2C(=O)OC(C)(C)OC2=O)NC3CCC1 (stereo unspecified)	-	29	51	-	37	-	61	30
Oc1c(Br)cc(Br)cc1/C=N/NC(=S)N[C@H]1CC2C=CC1C2 (stereo partly specified)	-	46	57	57	38	-	63	43
O=c1oc(-c2ccc(O)c(O)c2)cc2cccc(O)c12	-	25	62	-	35	-	68	34
Cc1nn(-c2ccccc2)c2c1C(c1ccc(O)c(O)c1)N1C(=N2)C(Nc2ccccc2)=Nc2ccccc21 (stereo unspecified)	-	-	50	-	-	-	53	.
c1ccc(CN2CCC(=NNc3nc4ccccc4[nH]3)CC2)cc1	-	-	37	-	-	-	-	.
O=[N+]([O-])c1ccc(N/N=C/c2ccc(O)c(O)c2O)c(S(=O)(=O)N2CCOCC2)c1	-	.	74	-	37	-	74	58
CC(=O)Nc1ccc(NC(=O)CC2Nc3cccc4cccc(c34)NC2=O)cc1 (stereo unspecified)	-	-	-	-	-	-	.	.
CCn1c(C)nc2cc(C(=O)N/N=C(\C)c3ccc(OC)cc3O)ccc21	-	.	40	-	-	-	-	.
O=C(Nc1ccccc1)C(Cc1ccccc1)NC(=O)C12CC3CC(CC(C3)C1)C2 (stereo unspecified)	-	-	-	-	-	-	.	.
NC[C@@H]1O[C@H](C23CC4CC(CC(C4)C2)C3)Cc2c1ccc(O)c2O	-	-	60	-	-	-	73	.
O=C(CC12CC3CC(CC(C3)C1)C2)NCO	-	-	-	-	-	-	.	.
